Active and inactive are the calls of the source. The calls are words filed in the database; no cut-off is given here. Non-standard residues stand in square brackets, D forms with d. Residues, ends and D or L forms follow the SMILES beside them. Groups on a side chain read outwards from the residue. Ahx = NCCCCCC(=O)O
What was measured:
[1] = system: BL-41; test: Induction of apoptosis in CD40-positive human BL41 cells assessed as level of CD40 expression by mean fluorescence intensity; type: functional, cell-based
[2] = system: BL-41; test: Induction of apoptosis in CD40-positive human BL41 cells assessed as detection of phosphatidylserine expression using annexin V-FITC and propidium iodine staining by flow cytometry; type: functional, cell-based
Method in brief: (§1)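 BL41 Burkitt lymphoma cells in RPMI 1640 with 10% FBS were seeded at 5×10^5 ml⁻¹ and exposed to inducers at 37 °C (16 h). Apoptosis was read by flow cytometry, either as loss of DiOC₆(3) uptake (Δψm) or as annexin V–FITC/PI co-staining. Specific apoptosis % = (treated − control)×100/(100 − control). Values are means of three independent experiments.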

[3] = system: BL-41; test: Induction of apoptosis in CD40-positive human BL41 cells assessed as decrease in mitochondrial membrane potential after 16 hrs by mean fluorescence intensity; type: functional, cell-based; method in brief: as §1
[4] = target: T1, Tumor necrosis factor receptor superfamily member 5 (Homo sapiens, UniProt P25942); test: Inhibition of recombinant human CD40L:mouse CD8 tail binding to human CD40 by surface plasmon resonance method
T1 sequence (P25942 whole entry): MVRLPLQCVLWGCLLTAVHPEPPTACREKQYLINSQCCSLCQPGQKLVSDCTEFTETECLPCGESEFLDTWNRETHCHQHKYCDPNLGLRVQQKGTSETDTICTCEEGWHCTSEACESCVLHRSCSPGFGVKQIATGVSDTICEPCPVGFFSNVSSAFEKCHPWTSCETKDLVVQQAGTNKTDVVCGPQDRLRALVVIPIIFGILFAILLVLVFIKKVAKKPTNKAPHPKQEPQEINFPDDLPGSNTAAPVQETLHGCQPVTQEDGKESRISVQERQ
Method in brief: (§2)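 hCD40:mIg was captured on an anti-mouse Ig chip. A fixed amount of soluble hCD40L:CD8 was premixed with increasing ligand concentrations, and the mixtures were injected at 25 °C in HBS-EP, 30 µl min⁻¹, 5 min association and 5 min dissociation. Regeneration was 50 mM HCl. Inhibition of CD40L binding was taken from reference-subtracted sensorgrams.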

[5] = target: T1, Tumor necrosis factor receptor superfamily member 5; test: Inhibition of recombinant human CD40L:mouse CD8 tail binding to human CD40 at 10 uM by surface plasmon resonance method; method in brief: as §2
[6] = system: BL-41; test: Induction of apoptosis in CD40-positive human BL41 cells assessed as decrease in reduction in DiOC6 dye uptake after DAPI staining by epifluorescence microscopy; type: functional, cell-based
[7] = system: D1; test: Induction of mouse D1 cell maturation assessed as CD54 expression at 5 to 10 uM after 48 hrs by flow cytometry in presence of 10 ug/ml LPS inhibitor polymyxin B; type: functional, cell-based
Method in brief: (§3)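 D1 cells (2×10^5 ml⁻¹, 48 h preculture) were treated 48 h with inducers in fresh medium. Assays were also run with polymyxin B present to exclude LPS-driven activation, and LPS at 10 µg ml⁻¹ was the reference stimulus. Cells were harvested in PBS/EDTA and surface maturation markers were measured by flow cytometry.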

[8] = system: D1; test: Induction of mouse D1 cell maturation assessed as CD80 expression at 5 to 10 uM after 48 hrs by flow cytometry in presence of 10 ug/ml LPS inhibitor polymyxin B; type: functional, cell-based; method in brief: as §3
[9] = system: D1; test: Induction of mouse D1 cell maturation assessed as CD86 expression at 5 to 10 uM after 48 hrs by flow cytometry in presence of 10 ug/ml LPS inhibitor polymyxin B; type: functional, cell-based; method in brief: as §3
[10] = system: BL-41; test: Induction of apoptosis in CD40-positive human BL41 cells assessed as reduction in DiOC6 dye uptake after DAPI staining
[11] = target: Tumor necrosis factor receptor superfamily member 3 (Homo sapiens) (UniProt P36941); test: Binding affinity to human lymphotoxin beta receptor by surface plasmon resonance method
Chain of Tumor necrosis factor receptor superfamily member 3 (Homo sapiens) (P36941 whole entry, the tested form may be a part): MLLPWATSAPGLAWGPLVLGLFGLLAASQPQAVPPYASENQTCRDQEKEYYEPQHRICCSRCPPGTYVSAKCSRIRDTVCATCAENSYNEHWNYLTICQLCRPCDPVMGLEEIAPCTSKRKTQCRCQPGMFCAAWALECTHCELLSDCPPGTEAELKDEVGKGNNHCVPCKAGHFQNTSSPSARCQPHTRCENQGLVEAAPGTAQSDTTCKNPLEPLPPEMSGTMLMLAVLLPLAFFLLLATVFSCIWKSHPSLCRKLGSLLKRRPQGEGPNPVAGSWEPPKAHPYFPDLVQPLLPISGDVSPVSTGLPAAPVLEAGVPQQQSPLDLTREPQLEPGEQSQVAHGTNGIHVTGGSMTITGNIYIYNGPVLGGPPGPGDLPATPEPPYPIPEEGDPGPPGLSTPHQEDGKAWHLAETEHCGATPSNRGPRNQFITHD
Method in brief: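 TNFR:Fc fusion captured at 5 µl min⁻¹ on a CM5 chip precoated by amine coupling with rabbit anti-mouse Ig or goat anti-human Ig (~10,000 RU). Mimetics injected at several concentrations at 30 µl min⁻¹, 5 min association and 5 min dissociation, 25 °C, HBS-EP pH 7.4. Regeneration 30 s with 50 mM HCl. Control-channel sensorgrams subtracted and fitted to binding models.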

[12] = target: T2, Tumor necrosis factor receptor superfamily member 1A (Homo sapiens) (UniProt P19438); test: Binding affinity to human TNFR1 by surface plasmon resonance method
T2 sequence (whole entry): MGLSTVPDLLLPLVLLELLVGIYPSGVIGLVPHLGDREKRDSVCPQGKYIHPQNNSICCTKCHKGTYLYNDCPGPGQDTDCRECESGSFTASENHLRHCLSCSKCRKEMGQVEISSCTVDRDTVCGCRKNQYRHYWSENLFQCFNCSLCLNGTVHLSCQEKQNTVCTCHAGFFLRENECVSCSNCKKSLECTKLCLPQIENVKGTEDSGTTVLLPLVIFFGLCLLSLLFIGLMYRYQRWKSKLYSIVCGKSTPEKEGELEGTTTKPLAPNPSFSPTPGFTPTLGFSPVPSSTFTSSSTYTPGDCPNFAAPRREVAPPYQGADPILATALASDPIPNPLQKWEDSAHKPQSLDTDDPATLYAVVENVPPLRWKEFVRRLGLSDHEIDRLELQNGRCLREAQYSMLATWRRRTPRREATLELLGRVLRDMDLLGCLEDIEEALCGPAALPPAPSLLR
Method in brief: (§4)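 TNFR:Fc fusion proteins were captured on an anti-Ig-coated CM5 chip at equivalent protein mass. An irrelevant IgG2a served as control surface. Ligands were injected at several concentrations at 25 °C in HBS-EP running buffer, pH 7.4, 30 µl min⁻¹ flow, 5 min association and 5 min dissociation, with 50 mM HCl regeneration. Reference-subtracted sensorgrams were fitted to binding models.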

[13] = system: D1; test: Induction of interleukin-12 production in mouse D1 cells by RT-PCR method; type: functional, cell-based
Method in brief: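 D1 cells, precultured 48 h at 2×10^5 ml⁻¹, were given fresh medium containing inducers. After incubation, RNA was analysed by comparative RT-PCR for IL-12 p40 mRNA, with Gapdh as housekeeping control. LPS at 10 µg ml⁻¹ served as reference stimulus.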

[14] = target: Tumor necrosis factor receptor superfamily member 10A (Homo sapiens) (UniProt O00220); test: Binding affinity to human TNF-related apoptosis-inducing ligand receptor 1 by surface plasmon resonance method; method in brief: as §4
Chain of Tumor necrosis factor receptor superfamily member 10A (Homo sapiens) (O00220 whole entry): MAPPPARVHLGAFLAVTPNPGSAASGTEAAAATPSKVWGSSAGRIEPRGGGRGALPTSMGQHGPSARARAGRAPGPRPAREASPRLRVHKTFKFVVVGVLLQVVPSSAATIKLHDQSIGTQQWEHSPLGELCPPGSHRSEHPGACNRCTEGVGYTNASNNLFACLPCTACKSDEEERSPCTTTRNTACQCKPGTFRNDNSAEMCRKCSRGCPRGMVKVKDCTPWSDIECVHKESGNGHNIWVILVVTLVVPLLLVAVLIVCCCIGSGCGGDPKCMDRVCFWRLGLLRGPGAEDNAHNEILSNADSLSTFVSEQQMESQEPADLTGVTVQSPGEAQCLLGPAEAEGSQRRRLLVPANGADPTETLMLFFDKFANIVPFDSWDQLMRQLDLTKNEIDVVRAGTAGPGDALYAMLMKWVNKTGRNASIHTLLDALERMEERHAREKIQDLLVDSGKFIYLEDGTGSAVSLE

[15] = system: A20; test: Induction of apoptosis in mouse CD40-expressing mouse A20 cells assessed as decrease in mitochondrial membrane potential after 16 hrs by mean fluorescence intensity; type: functional, cell-based
Method in brief: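 Mouse A20 lymphoma cells treated at 37 °C and analysed by flow cytometry for reduced DiOC₆(3) uptake (loss of mitochondrial membrane potential). Result given as percentage specific apoptosis relative to untreated control cells.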

[16] = target: T3, Tumor necrosis factor receptor superfamily member 17 (Mus musculus) (UniProt O88472); test: Binding affinity to mouse B-cell maturation protein by surface plasmon resonance method; method in brief: as §4
T3 sequence (whole entry): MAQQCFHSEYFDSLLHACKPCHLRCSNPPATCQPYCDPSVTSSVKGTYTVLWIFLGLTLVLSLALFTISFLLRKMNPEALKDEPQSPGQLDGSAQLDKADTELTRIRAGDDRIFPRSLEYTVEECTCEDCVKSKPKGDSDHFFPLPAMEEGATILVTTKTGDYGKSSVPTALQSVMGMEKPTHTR

[17] = Activation of NF-kappaB pathway in mouse D1 cells assessed as increased degradation of IkappaBalpha protein by immunoblotting assay; type: functional, cell-based
Method in brief: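 D1 dendritic cells grown in IMDM with 10% FBS and 30% NIH/3T3 supernatant as GM-CSF source; 2×10^5 cells ml⁻¹ precultured 48 h, then fresh medium with inducers added. Cells washed, harvested in PBS/2 mM EDTA, lysed and immunoblotted for IκBα, with actin as loading reference; IκBα/actin band intensity ratio reported.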

[18] = target: T4, Tumor necrosis factor receptor superfamily member EDAR (Homo sapiens) (UniProt Q9UNE0); test: Binding affinity to human Ectodysplasin-A receptor by surface plasmon resonance method; method in brief: as §4
T4 sequence (whole entry): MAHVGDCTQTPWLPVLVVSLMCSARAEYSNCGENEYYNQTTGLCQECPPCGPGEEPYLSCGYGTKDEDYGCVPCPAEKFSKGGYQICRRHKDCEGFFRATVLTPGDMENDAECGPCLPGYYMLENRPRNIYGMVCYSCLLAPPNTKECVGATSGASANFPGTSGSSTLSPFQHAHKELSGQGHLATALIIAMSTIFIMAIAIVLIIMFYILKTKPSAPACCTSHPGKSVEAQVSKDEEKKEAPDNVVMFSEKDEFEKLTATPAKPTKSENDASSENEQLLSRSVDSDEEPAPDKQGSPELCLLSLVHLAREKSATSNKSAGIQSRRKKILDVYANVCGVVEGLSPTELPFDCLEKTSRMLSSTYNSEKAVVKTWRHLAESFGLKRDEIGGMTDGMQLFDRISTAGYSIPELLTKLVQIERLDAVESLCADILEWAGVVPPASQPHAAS

[19] = target: T5, Tumor necrosis factor receptor superfamily member 1B (Homo sapiens) (UniProt P20333); test: Binding affinity to human Tumor necrosis factor receptor 2 by surface plasmon resonance method; method in brief: as §4
T5 sequence (whole entry): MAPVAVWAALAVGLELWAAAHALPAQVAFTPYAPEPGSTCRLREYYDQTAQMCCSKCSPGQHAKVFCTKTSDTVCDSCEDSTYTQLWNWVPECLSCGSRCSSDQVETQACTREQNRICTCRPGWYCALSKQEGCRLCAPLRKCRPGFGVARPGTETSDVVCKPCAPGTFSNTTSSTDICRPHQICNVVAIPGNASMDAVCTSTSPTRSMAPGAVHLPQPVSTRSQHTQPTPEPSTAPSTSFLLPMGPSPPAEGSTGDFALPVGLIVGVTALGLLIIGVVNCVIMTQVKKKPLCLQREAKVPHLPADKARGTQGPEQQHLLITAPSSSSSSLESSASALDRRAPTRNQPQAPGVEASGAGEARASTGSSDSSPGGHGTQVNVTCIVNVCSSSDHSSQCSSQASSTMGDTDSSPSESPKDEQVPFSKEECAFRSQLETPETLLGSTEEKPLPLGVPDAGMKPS

Row | Structure (SMILES) | Activity [1] | Activity [2] | Activity [3] | IC50 [4] [nM] | inhibition [5] [%] | Activity [6] | Activity [7] | inhibition [4] | Activity [8] | Activity [9] | Activity [10] | Activity [11] | Activity [12] | Activity [13] | Activity [14] | Activity [15] | Activity [16] | Activity [17] | Activity [18] | Activity [19]
1 | NCCCC[C@H](N)C(=O)NCC(=O)N[C@@H](Cc1ccc(O)cc1)C(=O)N[C@@H](Cc1ccc(O)cc1)C(=O)NCCCCCC(=O)NCCCOCC(COCCCNC(=O)CCCCCNC(=O)[C@H](Cc1ccc(O)cc1)NC(=O)[C@H](Cc1ccc(O)cc1)NC(=O)CNC(=O)[C@@H](N)CCCCN)(COCCCNC(=O)CCCCCNC(=O)[C@H](Cc1ccc(O)cc1)NC(=O)[C@H](Cc1ccc(O)cc1)NC(=O)CNC(=O)[C@@H](N)CCCCN)NC(=O)CCC(N)=O | inactive | inactive | inactive | > 10000 | 20 | inactive |  |  |  |  |  |  |  |  |  |  |  |  |  | 
2 | C[C@H]1NC(=O)[C@H](CCCCN)NC(=O)[C@@H](C)NC(=O)[C@H](CCCCN)NC(=O)[C@@H](C)NC(=O)[C@H](CCCCN)NC1=O | inactive | inactive | inactive |  |  | inactive | inactive | inactive | inactive | inactive |  |  |  |  |  |  |  |  |  | 
3 | NCCCC[C@H](N)C(=O)NCC(=O)N[C@@H](Cc1ccc(O)cc1)C(=O)N[C@@H](Cc1ccc(O)cc1)C(=O)NCCCCCC(=O)O (H-KGYY[Ahx]-OH) | inactive | inactive | inactive |  |  | inactive | inactive | inactive | inactive | inactive |  |  |  |  |  |  |  |  |  | 
4 | NCCCC[C@H](N)C(=O)NCC(=O)N[C@@H](Cc1ccc(O)cc1)C(=O)N[C@@H](Cc1ccc(O)cc1)C(=O)NCCCCCC(=O)NCCCC[C@@H]1CNC(=O)C[C@H](CCCCNC(=O)CCCCCNC(=O)[C@H](Cc2ccc(O)cc2)NC(=O)[C@H](Cc2ccc(O)cc2)NC(=O)CNC(=O)[C@@H](N)CCCCN)NC[C@H](CCCCNC(=O)CCCCCNC(=O)[C@H](Cc2ccc(O)cc2)NC(=O)[C@H](Cc2ccc(O)cc2)NC(=O)CNC(=O)[C@@H](N)CCCCN)NC(=O)C1 | Active | Active | Active | 50 |  | Active |  |  |  |  | Active |  |  |  |  |  |  |  |  | 
5 | C[C@H]1NC(=O)[C@H](CCCCNC(=O)CCCCCNC(=O)[C@H](Cc2ccc(O)cc2)NC(=O)[C@H](Cc2ccc(O)cc2)NC(=O)CNC(=O)[C@@H](N)CCCCN)NC(=O)[C@@H](C)NC(=O)[C@H](CCCCNC(=O)CCCCCNC(=O)[C@H](Cc2ccc(O)cc2)NC(=O)[C@H](Cc2ccc(O)cc2)NC(=O)CNC(=O)[C@@H](N)CCCCN)NC(=O)[C@@H](C)NC(=O)[C@H](CCCCNC(=O)CCCCCNC(=O)[C@H](Cc2ccc(O)cc2)NC(=O)[C@H](Cc2ccc(O)cc2)NC(=O)CNC(=O)[C@@H](N)CCCCN)NC1=O (cyclo(K([Ahx-Tyr-Tyr-Gly-Lys])[dA]K([Ahx-Tyr-Tyr-Gly-Lys])[dA]K([Ahx-Tyr-Tyr-Gly-Lys])[dA])) | Active | Active | Active | 78 |  | Active | Active |  | Active | Active |  | inactive | inactive | Active | inactive | Active | inactive | Active | inactive | inactive
6 | C[C@@H](NC(=O)[C@H](CCCCNC(=O)CCCCCNC(=O)[C@H](Cc1ccc(O)cc1)NC(=O)[C@H](Cc1ccc(O)cc1)NC(=O)CNC(=O)[C@@H](N)CCCCN)NC(=O)[C@@H](C)NC(=O)[C@H](CCCCNC(=O)CCCCCNC(=O)[C@H](Cc1ccc(O)cc1)NC(=O)[C@H](Cc1ccc(O)cc1)NC(=O)CNC(=O)[C@@H](N)CCCCN)NC(=O)[C@@H](C)NC(=O)[C@@H](N)CCCCNC(=O)CCCCCNC(=O)[C@H](Cc1ccc(O)cc1)NC(=O)[C@H](Cc1ccc(O)cc1)NC(=O)CNC(=O)[C@@H](N)CCCCN)C(=O)O | inactive | inactive | inactive |  |  | inactive | inactive | inactive | inactive | inactive |  |  |  |  |  |  |  |  |  | 

Source: ChEMBL document CHEMBL1240299, “C3-symmetric peptide scaffolds are functional mimetics of trimeric CD40L” (Nat Chem Biol, 2005)
